Data set [1] in a line: Toxicity in mouse assessed as effect on CBC parameters by measuring lymphocytes counts at 200 mg/kg, po QD for 7 days by histological analysis (reference value: 4060 +/- 1266 ABS/uL). The format is organism-based. As to conditions: in vivo, 168 h, time 7 day.
Data set [2] can be described thus: Toxicity in mouse at 100 to 200 mg/kg, po QD for 7 days. It counts as organism-based. The following applies: in vivo, 168 h, dose 100-200 mg/kg, time 7 day.
Data set [3] in a line: Toxicity in mouse assessed as induction of organ abnormalities at 100 to 200 mg/kg, po QD for 7 days by histological analysis. The format is organism-based. The following applies: in vivo, 168 h, dose 100-200 mg/kg, time 7 day.
Data set [4] is described as follows: Toxicity in mouse assessed as induction of distress at 100 to 400 mg/kg, po. It counts as organism-based. The following applies: in vivo, dose 100-400 mg/kg.
Data set [5] is described as follows: Toxicity in mouse at 100 to 400 mg/kg, po. The following applies: in vivo, dose 100-400 mg/kg. It counts as organism-based.
Data set [6] in a line: Toxicity in mouse assessed as effect on CBC parameters by measuring white blood cell counts at 200 mg/kg, po QD for 7 days by histological analysis (reference value: […] +/- […] 10^3/uL). It counts as organism-based. The following applies: in vivo, 168 h, time 7 day.
In another data set the test system is HepG2. As to the kind of experiment: Toxicity in human HepG2 cells. The format is cell-based.
Data set [7] in a line: Toxicity in human CRL-8155 cells. It counts as cell-based.
Data set [8] in a line: Toxicity in mouse assessed as effect on CBC parameters by measuring white blood cell counts at 100 mg/kg, po QD for 7 days by histological analysis (reference value: […] +/- […] 10^3/uL). It counts as organism-based. As to conditions: in vivo, 168 h, time 7 day.
Data set [9] can be described thus: Toxicity in mouse assessed as effect on CBC parameters by measuring lymphocytes counts at 100 mg/kg, po QD for 7 days by histological analysis (reference value: 4060 +/- 1266 ABS/uL). The format is organism-based. The following applies: in vivo, 168 h, time 7 day.
Data set [10] is described as follows: Toxicity in mouse assessed as effect on CBC parameters at 150 to 300 mg/kg, po QD for 7 days. It counts as organism-based. As to conditions: in vivo, 168 h, dose 150-300 mg/kg, time 7 day.
The target of data set [11] is Proto-oncogene tyrosine-protein kinase Src (Homo sapiens, UniProt P12931). As to the kind of experiment: Inhibition of SRC (unknown origin). It counts as ADME.
The test system of data set [12] is Cryptosporidium parvum. The data set can be described thus: Antimicrobial activity against nano-luciferase-expressing Cryptosporidium parvum infected in IFN-gamma KO B6.129S7-Ifngtm1Ts/J mouse assessed as log reduction of infection at 120 mg/kg, po QD for 5 days beginning on day 6 post infection relative untreated control. The format is functional, organism-based. As to conditions: time 5.0 day.

Data set [13] can be described thus: Toxicity in mouse assessed as effect on serum chemistry parameters at 150 to 300 mg/kg, po QD for 7 days. It counts as organism-based. The following applies: in vivo, 168 h, dose 150-300 mg/kg, time 7 day.
Data set [14] in a line: Toxicity in mouse assessed as effect on organ parameters at 150 to 300 mg/kg, po QD for 7 days by histological analysis. The following applies: in vivo, 168 h, dose 150-300 mg/kg, time 7 day. The format is organism-based.
Data set [15] concerns Cryptosporidium parvum. The data set can be described thus: Antimicrobial activity against nano-luciferase-expressing Cryptosporidium parvum infected in IFN-gamma KO B6.129S7-Ifngtm1Ts/J mouse assessed as log reduction of infection at 60 mg/kg, po BID for 5 days beginning on day 6 post infection relative untreated control. It counts as functional. As to conditions: time 5 day.

Data set [16] in a line: Toxicity in mouse assessed as induction of distress at 150 to 600 mg/kg, po. The format is organism-based. The following applies: in vivo, dose 150-600 mg/kg. The procedure, abridged:
(§1)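 Escalating single oral doses were given to mice until toxicity signs appeared. Regimens were 100, 150, 200 and 250 mg/kg, and 150, 200, 300, 400 and 600 mg/kg. Escalation was limited by solubility in the dosing solution.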

Data set [17] has as its system Cryptosporidium parvum. The data set can be described thus: Antimicrobial activity against nano-luciferase-expressing Cryptosporidium parvum infected in IFN-gamma KO B6.129S7-Ifngtm1Ts/J mouse assessed as log reduction of infection at 5 mg/kg, po BID for 5 days beginning on day 6 post infection relative untreated control. It counts as functional, organism-based. As to conditions: time 5.0 day.

Data set [18] deals with Cryptosporidium parvum. As to the kind of experiment: Antimicrobial activity against nano-luciferase-expressing Cryptosporidium parvum infected in IFN-gamma KO B6.129S7-Ifngtm1Ts/J mouse assessed as log reduction of infection at 15 mg/kg, po BID for 5 days beginning on day 6 post infection relative untreated control. It counts as functional, organism-based. The following applies: time 5.0 day.

The nature of data set [19]: Toxicity in mouse at 150 to 300 mg/kg, po QD for 7 days. It counts as organism-based. As to conditions: in vivo, 168 h, dose 150-300 mg/kg, time 7 day.
The nature of data set [20]: Clearance in mouse at 25 mg/kg, po. The following applies: in vivo. It counts as ADME, organism-based.
Data set [21] is described as follows: Protein binding in mouse plasma by dialysis method.
The test system of data set [22] is Cryptosporidium parvum. The data set can be described thus: Antimicrobial activity against nano-luciferase-expressing Cryptosporidium parvum infected in IFN-gamma KO B6.129S7-Ifngtm1Ts/J mouse assessed as log reduction of infection at 30 mg/kg, po BID for 5 days beginning on day 6 post infection relative untreated control. It counts as functional, organism-based. The following applies: time 5.0 day.

The nature of data set [23]: Inhibition of Cryptosporidium parvum CDPK1 assessed as reduction in ATP consumption using BioSyntide-2 substrate incubated for 90 mins by luciferase reporter gene assay. (In general: Reporter assays use an easily measured gene product as a stand-in for the process of interest.)
The nature of data set [24]: AUC in mouse at 25 mg/kg, po. It counts as ADME, organism-based. More on the design: dose 25 mg/kg. As to conditions: in vivo.
For data set [25] the following is noted: mouse, in vivo, po, 30 mg/kg, 168 h.
In data set [26] the test system is Cryptosporidium parvum. As to the kind of experiment: Antimicrobial activity against nano-luciferase-expressing Cryptosporidium parvum infected in IFN-gamma KO B6.129S7-Ifngtm1Ts/J mouse assessed as log reduction of infection at 60 mg/kg, po QD for 5 days beginning on day 6 post infection relative untreated control. The following applies: time 5.0 day.
A short description of data set [27]: Toxicity in mouse at 150 to 600 mg/kg, po. It counts as organism-based. As to conditions: in vivo, dose 150-600 mg/kg. In a few lines:
as §1

Data set [28] can be described thus: Protein binding in human plasma by dialysis method.
Data set [29] is described as follows: Cardiotoxicity in rat. The format is toxicity.

Each structure is given as a SMILES string. Active and inactive are the calls of the source. The rule behind the calls is not given here. Bounds are passed on as bounds.

The term IC50 denotes the midpoint of a concentration-inhibition curve. What is called CL/F is clearance divided by bioavailability, as obtained after extravascular dosing. As usually defined, the AUC is concentration integrated over time. What is called Cmax is the peak of the concentration-time curve.

Proto-oncogene tyrosine-protein kinase Src, sequence (P12931 2-536 limits assumed): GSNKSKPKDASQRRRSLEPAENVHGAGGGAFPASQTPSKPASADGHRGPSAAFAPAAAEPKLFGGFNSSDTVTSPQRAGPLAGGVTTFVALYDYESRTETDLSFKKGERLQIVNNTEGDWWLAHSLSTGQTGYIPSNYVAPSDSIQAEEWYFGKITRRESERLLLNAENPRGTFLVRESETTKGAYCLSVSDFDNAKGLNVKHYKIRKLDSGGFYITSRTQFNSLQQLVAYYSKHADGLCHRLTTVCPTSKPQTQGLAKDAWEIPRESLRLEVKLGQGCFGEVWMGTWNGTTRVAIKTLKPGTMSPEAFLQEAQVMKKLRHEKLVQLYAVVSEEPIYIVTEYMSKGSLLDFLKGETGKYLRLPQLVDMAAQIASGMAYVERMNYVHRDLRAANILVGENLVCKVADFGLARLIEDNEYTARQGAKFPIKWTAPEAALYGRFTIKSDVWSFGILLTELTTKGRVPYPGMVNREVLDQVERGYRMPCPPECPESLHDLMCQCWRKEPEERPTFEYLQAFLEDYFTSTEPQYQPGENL

Turning to `CC(C)(CO)Cn1nc(-c2ccc3cc(OC4CC4)ccc3c2)c(C(N)=O)c1N`, the Activity was 1301 abs/uL in data set [1]; “Non-Toxic” in [2]; “Non-Toxic” in [3]; “Non-Toxic” in data set [4]; “Non-Toxic” in data set [5]; 1.5 10^3 /uL in [6]. The Activity entry is listed as “Non-Toxic” in the data set with HepG2, “Non-Toxic” in [7], 1.5 10^3 /uL in [8] and 1194 abs/uL in [9].
Turning to `CCOc1ccc2cc(-c3nn(C(C)(C)CCO)c(N)c3C(N)=O)ccc2c1`, the Activity entry (in data set [10]; in [13]; in data set [14]; in data set [16]; in data set [19]; in the data set on HepG2) was “Non-Toxic” throughout. The Activity entry in data set [7] and in data set [27] was “Non-Toxic” each time. For the same compound, the results for the IC50 in data set [11] and in data set [23] were greater than 10000 nM and 2.5 nM, respectively. Besides, the outcome with Cryptosporidium parvum [12] and in the data set with Cryptosporidium parvum [22] was Active. The log reduction in the data set on Cryptosporidium parvum [15] was determined as 3.37. Moreover, the result with Cryptosporidium parvum [17], in the data set on Cryptosporidium parvum [18] and with Cryptosporidium parvum [26] was inactive. Further, the CL/F in data set [20] came to 11.1 mL/min. Moreover, the PPB in data set [21] is listed as 94%; in data set [28] it was 99%. For the same compound, the AUC in data set [24] is 144.5 µmol·min/L. In addition, the peak level in [25] (Cmax) was 510 nM.
Regarding `CCOc1ccc2cc(-c3nn(C(C)(C)C)c(N)c3C(N)=O)cnc2c1`, in [29], the Activity result is given as “Toxic”.

These data come from ChEMBL document CHEMBL4673226, “Development of 5-Aminopyrazole-4-carboxamide-based Bumped-Kinase Inhibitors for Cryptosporidiosis Therapy” (J Med Chem, 2019).
